From PubChem
Hits are enriched below; roughly 4.9% of the tested compounds scored in any of these assays.
HSF1 inh = HSF1 inhibition; NIH3T3-HGL HSE-luciferase, MG132-induced, luminescence 8 h; stronger effect = lower value; activity change, negative = inhibition, % at 7.5 µM (by protocol); 0.77% of 300,000 active; AID 2098;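 active = more than half of replicate wells show activity change below -50%, luminescence cut by over half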;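 also: luciferase reports HSF-1 transcriptional activity via heat shock element; 0% = median of DMSO wells and -100% = zero luminescence signal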
HSF1 activator = increases HSF-1 driven luciferase reporter signal. activation, % at 9 µM. NIH3T3-HGL HSF-1 luciferase reporter, MG132, 8 h; 100% = twice DMSO control signal. AID 504408. 1.7% of 300,000 active;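 active = mean replicate activation of at least 50% with a set share of replicates each reaching 50%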;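 also: 0% = median of the neutral control wells and 100% = twice that signal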
CHT inh = human CHT choline transport inhibition; Q9GZV3; CHT-expressing cells, membrane potential dye, choline response; stronger effect = lower value; B-score at 10 µM; 0.86% of 310,000 active;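 active = B-score over 3 SD under the library average, and starting fluorescence ratio not unusually high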;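 also: choline stimulus applied at its EC90 after an EC20 pre-addition; B-score computed on integrated fluorescence ratio after choline addition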
Target sequence (Q9GZV3 whole entry, looked up): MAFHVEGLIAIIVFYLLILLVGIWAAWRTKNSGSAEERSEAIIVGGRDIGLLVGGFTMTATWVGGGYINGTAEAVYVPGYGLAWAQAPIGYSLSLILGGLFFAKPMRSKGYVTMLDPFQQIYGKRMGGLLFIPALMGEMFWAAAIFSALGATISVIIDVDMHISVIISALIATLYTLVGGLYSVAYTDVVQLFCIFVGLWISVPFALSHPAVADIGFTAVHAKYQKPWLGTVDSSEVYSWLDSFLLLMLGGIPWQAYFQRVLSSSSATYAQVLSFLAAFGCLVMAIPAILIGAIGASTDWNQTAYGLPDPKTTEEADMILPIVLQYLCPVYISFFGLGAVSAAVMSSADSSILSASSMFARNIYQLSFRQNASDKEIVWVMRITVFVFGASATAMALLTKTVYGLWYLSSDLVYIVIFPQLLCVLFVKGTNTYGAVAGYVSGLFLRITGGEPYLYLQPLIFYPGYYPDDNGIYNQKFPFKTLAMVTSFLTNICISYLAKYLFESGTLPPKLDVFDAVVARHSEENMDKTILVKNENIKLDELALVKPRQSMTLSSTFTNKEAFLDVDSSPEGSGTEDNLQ
PHOSPHO1 block = PHOSPHO1 (human) inhibition | Q8TCT1 | recombinant PHOSPHO1, absorbance phosphatase assay | 1.1% of 290,000 active | inhibition, % at 13.3 µM; in the data active = inhibition above about 60%
Lipid droplet = hepatic lipid droplet formation modulation; AML12 mouse hepatocytes, oleate lipid droplets, BODIPY imaging; inhibition, % at 6.5 µM; 0.4% of 240,000 active;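 active = lipid droplet intensity inhibited by at least 50%, with more than 500 cells counted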
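Material – mouse AML12 hepatocyte cell line, fixed after treatment · Compound dosing – one dose, 6.5 µM compound · Times – compound with oleate, overnight · Measured by – Image-based BODIPY and DAPI two-channel analysis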
CHT PAM = allosteric activators of human choline transporter CHT; CHT-expressing cells, membrane potential dye, choline EC20; stronger effect = higher value; LV-AA mutant CHT in HEK293 cells; B-score at 10 µM; Q9GZV3; AID 488977; 0.49% of 310,000 active;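 active = initial fluorescence not abnormally high and integrated response B-score, plate-corrected, over 3 SD above library mean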
CHT activ conf = human CHT activation, confirmatory screen | activation, % at 10 µM | CHT-expressing cells, membrane potential dye fluorescence (FDSS); % of choline EC20–EC90 response window; HEK293 expressing CHT LV-AA mutant; choline added at its EC20 | AID 504833 | shares compounds with CHT PAM | 91% of 2,500 active;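 active = primary screen active, with duplicate mean activation above negative control mean plus 3 SD, cut at about 11% in these data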
HEK293 MP dye = counter-screen for CHT activators: effect in parental HEK293 cells; 62% of 2,500 active; membrane potential dye fluorescence (FDSS); measured after EC20 choline addition; ratio readout change at 10 µM, hits read low; shares compounds with CHT PAM;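 active = duplicate-averaged ratio beyond 3 SD from buffer wells, up or down, though filed actives are nearly all decreases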
Starred values were filed as active, the others as inactive; i = inactive; / = not tested or not shown.

SMILES	HSF1 inh	HSF1 activator	CHT inh	PHOSPHO1 block	Lipid droplet	CHT PAM	CHT activ conf	HEK293 MP dye
O=C(Cn1ncc2c([nH]c3ccccc32)c1=O)Nc1cccnc1	-3	-14	i	18	-38	i	/	/
O=S(Cc1ccccc1)CC(O)(c1ccc(Cl)cc1)c1ccc(Cl)cc1 (configuration not stated)	14	28	i	13	/	i	/	/
CC(C)OC(=O)CSc1nc2cccnc2n1-c1ccc(F)cc1	0	-6	i	38	/	i	/	/
Cc1c(C(=O)N/N=C/c2cccnc2)nnn1-c1nonc1N	-10	-6	i	16	-5	i	31*	-45*
O=C(Nc1cc(-c2nc3ccccc3s2)ccc1Cl)c1ccc2c(c1)OCO2	-4	12	i	42	/	i	/	/
O=C1CCN(Cc2ccccc2)CCN1[C@H](COc1ccccc1)Cc1ccccc1	2	1	i	-2	-22	6.7*	24*	i
Cn1ncc(Br)c1C(=O)NC12CC3CC(CC(C3)C1)C2	-5	-5	i	10	-10	i	/	/
CC(C)CN1CCN(Cc2cccn2-c2ccc(Cl)cn2)CC1CCO (configuration not stated)	-1	1	i	48	0	i	54*	i
Cc1ccc(/C=N/n2c(-c3ccccc3)n[nH]c2=S)cc1	-6	-23	i	-32	0	i	/	/
CCc1nnc(NC(=O)CSc2nnc3nc(C)cc(C)n23)s1	0	3	i	10	-8	8.5*	52*	-61*
N#CC12CCCCC1CC1CCCCC1(C#N)N2N (configuration not stated)	2	-5	i	-14	10	i	/	/
Cc1ccc(/C=C(\CCC(=O)O)c2nc3ccccc3s2)cc1[N+](=O)[O-]	12	45	i	-8	20	i	/	/
CN1CCc2c(sc(NC(=O)c3cc(Cl)sc3Cl)c2C(N)=O)C1	-17	-20	i	25	-9	i	22*	i
COc1ccc(CN(C(=O)c2nsc(Cl)c2Cl)C(C(=O)NC2CCCCC2)c2ccc(OC)cc2)cc1 (configuration not stated)	8	6	i	-24	/	i	/	/
CCCn1c(SCC(=O)Nc2cccc(S(=O)(=O)NC3=NCCCCC3)c2)nc2ccccc2c1=O	16	21	i	40	-3	i	/	/
COC(=O)COc1ccc(-c2ccccc2)cc1C=O	-16	-3	i	-1	10	20*	6	i
Cc1nn(-c2ccccc2)c(Cl)c1CN(C(=O)CCl)c1cccc2ccccc12	12	-7	i	-14	-9	9*	36*	i
Fc1ccc(NC(=S)Nc2ccc(Cl)cc2)cc1	16	2	i	4	-22	i	/	/
CCN1CCN(c2nc3c(c(=O)[nH]c(=O)n3C)n2CCSc2nc3ccccc3s2)CC1	-4	8	i	39	/	13*	40*	-45*
Cc1noc(C)c1CSc1nc2ccccc2c(=O)n1-c1ccccc1	23	15	i	-13	/	9.3*	35*	i
CCN(CC)CCCCNc1ncc2cc(-c3cc(OC)cc(OC)c3)c(NC(=O)NC(C)(C)C)nc2n1	1	-9	i	31	-2	6.7*	47*	-23*
CN(CC(=O)Nc1ccc(OC(F)(F)F)cc1)C(=O)Cc1c(Cl)cccc1Cl	-3	19	i	15	-2	i	/	/
O=C(O)CSc1nnc(-c2ccc(Cl)cc2Cl)n1-c1ccccc1	0	-6	i	-1	2	i	/	/
COc1cc(C2C(C(=O)OC(C)C)=C(C)Nc3[nH]c(=O)[nH]c(=O)c32)ccc1O (configuration not stated)	0	-10	i	-8	/	i	/	/
COc1ccc(/C=C(/NC(=O)c2ccco2)C(=O)NCCc2ccccc2)cc1	-5	-5	i	26	15	i	/	/
SMILES	HSF1 inh	HSF1 activator	CHT inh	PHOSPHO1 block	Lipid droplet	CHT PAM	CHT activ conf	HEK293 MP dye
N#CCSc1nc2ccccc2c(=O)n1CC1CCCC1	3	24	i	26	3	i	/	/
COc1ccc(/C=C(\CC(=O)O)c2nc3ccccc3s2)cc1O	-3	11	i	-1	13	i	/	/
C=CCn1c(SCc2c(C)noc2C)nc2ccccc2c1=O	-1	-1	i	-16	/	6.6*	27*	i
Cc1cccc2c(=O)cc(C)n(CC(=O)N3CCOCC3)c12	5	-8	i	-14	/	10*	47*	i
CCN(CC)CCCN(C(=O)c1cccs1)c1nc(-c2ccc(OC)cc2)cs1	3	-2	i	-14	/	6.3*	48*	-47*
Cc1ccc2nc(C)cc(NCCO)c2c1	3	-17	i	-3	10	8.7*	53*	-67*
COc1ccc2c(c1)c1ncn(CCN3CCNCC3)c(=O)c1n2C	3	4	i	17	-2	i	16*	-20*
CCCCOc1ccc(-c2nnn(C(C)C(=O)OCC)n2)cc1 (configuration not stated)	-3	13	i	-34	3	i	/	/
COC(=O)c1c(NC(NC(=O)c2ccccc2)(C(F)(F)F)C(F)(F)F)sc2c1CCN(C)C2	-3	-4	i	-11	2	7.2*	69*	-59*
COc1ccccc1N1C(=O)CC(Sc2ncccc2C(=O)O)C1=O (configuration not stated)	-7	6	i	9	14	i	/	/
Cc1nc(NCCCn2ccnc2)c2ccccc2n1	-3	-9	i	-1	/	i	46*	-65*
O=C(Nc1cccc(Cl)c1N1CCOCC1)c1cc([N+](=O)[O-])ccc1N1CCOCC1	2	2	i	-13	-10	i	13*	i
CCOc1ccccc1C(=O)Nc1cc2c(cc1N1CCCC1)n(CC)c(=O)n2CC	3	-6	i	17	0	i	51*	i
Cc1ccc(S(=O)(=O)N2CCCC(C(=O)NCc3ccc4c(c3)OCO4)C2)cc1 (configuration not stated)	-6	-17	i	31	6	i	/	/
c1ccc(-c2nc(N3CCOCC3)c3ccccc3n2)nc1	-9	-21	i	-75	0	10*	69*	-83*
